CAL PDZ FP-1 – inhibitors of human CAL PDZ peptide binding | Q9HD26 | purified CAL PDZ, TMR-peptide fluorescence polarization, 1 h | inhibition, % at 24.9 µM | hit rate 0.92% among 300,000 | AID 602252;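 active means mean inhibition of at least 30% with at least half of replicates also reaching 30%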;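 further: 0% = DMSO neutral control and 100% = excess unlabeled competitor peptide PRC23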
Arrestin-AP2 inh – human beta-arrestin and AP2 interaction inhibition. FITC-arrestin peptide / GST-AP2 beads, flow cytometry; AP2 beta2 appendage carries R879A mutation. inhibition, % at 10 µM. hit rate 0.31% among 340,000. AID 504490;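 active means inhibition above a set limit, near 3 SD of compounds lacking own fluorescence, cut at about 54% in these data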;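 further: plate controls were DMSO wells for no effect and 5 µM unlabelled arrestin peptide for full effect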
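System: GST-tagged AP2 beta2-adaptin appendage (R879A) on 4 µm glutathione beads / Reagent: FITC-arrestin peptide, 50 nM / Detection: HyperCyt-sampled flow cytometry, FL1 channel, ex 488/em 535 nm / Timing: 12 min plus 1 h, RT / Buffer or medium: PBS plus Tween 20 (0.05%) and BSA (0.1%)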
CAL PDZ FP-2 – blocks peptide binding to human CAL PDZ domain | hit rate 0.02% among 330,000 | inhibition, % at 20 µM | Q9HD26 | purified CAL PDZ, TMR-peptide fluorescence polarization, 1 h | AID 504414;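 active means highest replicate inhibition of at least 40%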;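 further: plate controls were DMSO neutral control wells for no effect and unlabeled competitor peptide control wells for full effect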
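material = purified tagged CAL PDZ domain construct (CerCALP) | buffer or medium = sodium phosphate/NaCl buffer pH 7.4 with TCEP, IgG, Thesit | reagent = TMR-labelled reporter peptide T*-PRC34 bound in PDZ groove | incubation = 1 h room-temperature incubation prior to read | measured by = fluorescence polarization (mP) | evaluation = percent inhibition from loss of millipolarization | control set = unlabelled peptide and DMSO controls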
Tn7 DDE FP – disrupts Tn7 cyclic peptide binding to fibrin D-Dimer-E complex; FP displacement of FITC-Tn7 peptide from fibrin DD(E); 0% = median of compound wells per plate; P02675; AID 720508; inhibition, % at 8.3 µM; hit rate 0.13% among 370,000;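 active means inhibition above the mean of compounds falling within the control limits plus 3 SD of them, cut at about 14% in these data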;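 further: 0% = plate median of compound wells and 100% = 10 µM Aha-Tn7 peptide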
Target sequence (P02675 whole entry, looked up): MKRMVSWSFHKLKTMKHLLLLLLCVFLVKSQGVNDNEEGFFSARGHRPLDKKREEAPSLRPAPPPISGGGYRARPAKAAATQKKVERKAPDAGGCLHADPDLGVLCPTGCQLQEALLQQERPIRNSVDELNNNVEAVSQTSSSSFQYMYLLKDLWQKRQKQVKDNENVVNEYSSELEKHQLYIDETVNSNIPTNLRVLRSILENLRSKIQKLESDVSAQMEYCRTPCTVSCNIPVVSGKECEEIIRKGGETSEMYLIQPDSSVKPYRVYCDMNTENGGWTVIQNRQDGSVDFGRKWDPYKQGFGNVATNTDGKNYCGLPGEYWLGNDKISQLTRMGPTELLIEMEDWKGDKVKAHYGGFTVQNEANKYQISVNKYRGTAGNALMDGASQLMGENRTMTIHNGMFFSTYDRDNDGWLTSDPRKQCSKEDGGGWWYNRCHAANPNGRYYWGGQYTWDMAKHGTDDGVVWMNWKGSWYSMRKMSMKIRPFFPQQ
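Assay system: Human fibrin DD(E) protein | Medium: Tris buffer with calcium and detergent, pH 7.8 | Reagent: 0.1 µM fluorescent Tn7 | Compound dosing: Single point at 8.3 µM | Times: 10 min preincubation, 3 h with tracer, room temperature | Detection: Fluorescence polarization of the labelled Tn7 tracer | Controls: Aha-Tn7 high control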
DDE Tn6 FP inh – inhibitors of Tn6 peptide binding to human fibrin DD(E). P02675. Fibrin DD(E) TRITC-Tn6 fluorescence polarization displacement. inhibition, % at 8.3 µM. hit rate 0.21% among 370,000. AID 720509;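 active means inhibition above a per-campaign cutoff: mean of compounds within control limits plus 3 SD, cut at about 15% in these data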;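 further: 0% = median of all compound wells on the plate and 100% = blocking peptide control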
* marks the source's active call; other numbers are inactive results; x = no result given. The list is not random: actives were taken first. Their share in the collection is about 1.4%.

SMILES | CAL PDZ FP-1 | Arrestin-AP2 inh | CAL PDZ FP-2 | Tn7 DDE FP | DDE Tn6 FP inh
Cc1cc(C)nc(NC(=O)Cc2ccc(Cl)cc2)c1 | 33* | -5 | -2 | 4 | 1
Cc1ccc(NC(=O)C(c2ccc(Cl)cc2)N2CCOCC2)cc1 (stereo not given) | 43* | 4 | -2 | -3 | 4
COc1ccc(OC)c(/C=C/C(=O)OCC(=O)N2CCCCC2)c1 | 64* | -5 | -1 | 5 | 1
O=C1C=C(c2ccccc2)OC(c2ccccc2)O1 (stereo not given) | 47* | -7 | -8 | -4 | -3
Cc1ccc(S(=O)(=O)N2CCN(C(=O)N(C)C)CC2)cc1 | -5 | 0 | 67* | 0 | 2
COC(=O)CSc1nc(C)cc(C)c1C#N | 6 | 1 | -1 | -7 | 1
CN1C(=O)[C@@](O)(c2cccn2C)c2cc(Cl)ccc21 | x | x | x | 3 | 3
CC(=O)N1CCC(=NNC(=O)c2cc3ccccc3cc2O)CC1 | 55* | -18 | -1 | 1 | -2
CCOC(=O)[C@]12CCCC=C1N(CCCOC)C(=O)[C@@H]2CC(=O)NCCCN1CCCC1=O | x | x | x | -5 | -1
CCCCNC(=O)NNC(=O)C1CC1(c1ccccc1)c1ccccc1 (stereo not given) | -6 | 2 | -1 | 4 | 3
Cc1ccc(-n2c(SCC(=O)N/N=C/c3ccccc3C(=O)O)nnc2-c2ccccc2)cc1 | -5 | -3 | -1 | 4 | 1
CCCCC(=O)NCc1ccc2c(c1)cc(C)n2C | -3 | 26 | 0 | 0 | 12
O=C(Nc1ccc(F)cc1)N(CCCN1CCOCC1)Cc1cc2cc3c(cc2[nH]c1=O)OCCO3 | -2 | 12 | -2 | -1 | 0
CC(C)(C)C(=O)NNC(=O)C1CC1(c1ccccc1)c1ccccc1 (stereo not given) | 35* | 10 | 1 | 1 | -1
CN(CC(=O)Nc1ccc(F)c(F)c1F)C(=O)C1=NN(c2ccccc2)C(=O)CC1 | 31* | -2 | 0 | -3 | -7
COc1ccc(-c2[nH]ncc2CNC(C)c2ccccc2Cl)cc1F (stereo not given) | 5 | 7 | -1 | -3 | -1
Cc1ccccc1NC(=O)Cn1nc(C)c2ccccc2c1=O | 35* | -6 | 0 | -8 | 0
Cc1ccc(NS(=O)(=O)c2ccc3[nH]c(=O)c(=O)[nH]c3c2)cc1Cl | -6 | 13 | -4 | 3 | 2
O=[N+]([O-])c1cc(C=NN2CCN(Cc3ccccc3Cl)CC2)ccc1Cl | x | x | x | 2 | -6
CCCCNC(=O)C[C@@H]1C(=O)N(CCc2ccc(Cl)cc2)C2=CCCCC[C@]21C(=O)OC | x | x | x | 1 | 1
CCc1nnc(NC(=O)Nc2ccc(OC)cc2)s1 | 0 | -5 | 0 | -1 | -4
O=C1Nc2ccc(Br)cc2C1(O)c1ccccc1 (stereo not given) | x | 26 | 0 | 3 | 2
Cc1noc(C)c1C(=O)OCC(=O)NCCc1ccccc1 | 84* | -1 | -1 | -1 | 0
COc1ccc(-c2ccc(SCC(=O)c3ccccc3)nn2)cc1OC | 71* | -20 | -9 | 5 | 1
Cc1cccc(C)c1NC(=S)N/N=C/c1c(Cl)cccc1Cl | 33* | 1 | -2 | 6 | -3
SMILES | CAL PDZ FP-1 | Arrestin-AP2 inh | CAL PDZ FP-2 | Tn7 DDE FP | DDE Tn6 FP inh
CN=C1S/C(=C/c2cc(C)n(-c3cc(C)ccc3OC)c2C)C(=O)N1C | x | x | x | 5 | -1
Cc1ccc(C(=O)CCC(=O)NC2CCCC(C)C2C)cc1 (stereo not given) | 90* | -4 | -2 | -4 | -7
NC(=O)Cn1cc(/C=N\NS(=O)(=O)c2ccc(F)cc2)c2ccccc21 | 35* | -24 | 0 | -5 | 6
COC(=O)CC1C(=O)NCCN1C(=O)c1ccc([N+](=O)[O-])cc1 (stereo not given) | 70* | -14 | -1 | -3 | 0
COc1cc(/C=C/c2ccc(O)cc2)cc(OC)c1 | 3 | 1 | -1 | 1 | -3
Cc1cccc(C(=O)NCc2nnc(SCC(=O)Nc3nnc(C)s3)n2C)c1 | 6 | 13 | 0 | -3 | -8
Cc1oc(-c2ccccc2)nc1C(=O)OCC(=O)NC(=O)NCC(C)C | 37* | -2 | 0 | 5 | 7
C[C@H]1COC(=O)[C@@H](Cc2ccc(F)cc2)C/C=C\C[C@@H](CC(=O)NCCO)C(=O)N1 | -4 | 23 | 1 | 0 | -2
CCOC(=O)C1CCN(C(=O)/C(=C/c2ccccc2)NC(=O)c2ccccc2)CC1 | 51* | -7 | x | 3 | -2
COc1ccc(CN2C3CCC2CC(NC(=O)c2cccc(F)c2)C3)cc1 (stereo not given) | -1 | -3 | -1 | -3 | -11
CCN(CC)CC(=O)Nn1c(C)nc2c(ncn2-c2ccccc2)c1=O | 51* | -5 | 0 | -7 | -2
C=CCCC(=O)N(Cc1ccccc1)c1ccccc1C(=O)Nc1cc(OC)ccc1OC | x | x | x | -6 | -4
CC(C)c1cc(C(=O)N2CCCC(N3CCN(c4ccc(F)cc4)CC3)C2)no1 (stereo not given) | 57* | -5 | -1 | -1 | 3
CC(C)c1ccc(OC[C@@H](O)CN2CCC(C(O)(c3ccccc3)c3ccccc3)CC2)cc1 | x | x | x | -3 | -4
O=C(COc1ccc(-c2nnco2)cc1)N1CCN(S(=O)(=O)c2ccc3ccccc3c2)CC1 | 42* | -8 | 1 | -4 | -2
CCOC(=O)c1c(C)[nH]c(C)c1C(=O)COC(=O)C1CC(=O)N(CCc2ccccc2)C1 (stereo not given) | 36* | 1 | 0 | 5 | 1
Cc1cc(C(=O)COC(=O)c2ccc(Cl)c(S(N)(=O)=O)c2)c(C)n1C1CC1 | 41* | -10 | -1 | 5 | -5
COc1cccc(CN(C)C(=O)CN2C(=O)NC(c3ccccc3)(c3ccccc3)C2=O)c1 | 79* | -4 | 0 | -6 | 3
COC(=O)C1=C(NC(=O)COc2ccc3ccccc3c2)CCS1 | -2 | -3 | 0 | 1 | 3
C[N+](C)(CC#N)C/C=C\c1ccccc1 | 76* | -11 | 0 | 6 | -7
COC(=O)C[C@@H]1CC[C@@H]2[C@@H](COc3ccc(NC(=O)Nc4ccccc4)cc3C(=O)N2C)O1 | x | x | x | -4 | -2
COc1ccc(S(=O)(=O)NCc2ccccn2)cc1OC | 1 | 7 | -2 | 2 | -2
Cc1c(NC(=O)c2cc(-c3ccccc3)on2)c(=O)n(-c2ccccc2)n1C | -1 | -9 | -2 | -7 | -8
CCN(Cc1nc2cc(Cl)ccc2c(=O)[nH]1)C(=O)c1nn(C)c(=O)c2ccccc12 | 0 | -23 | -2 | 4 | 4

Bioassay records (PubChem BioAssay)
